From ChEMBL document CHEMBL3091351, “The 3,7-diazabicyclo[3.3.1]nonane scaffold for subtype selective nicotinic acetylcholine receptor (nAChR) ligands. Part 1: the influence of different hydrogen bond acceptor systems on alkyl and (hetero)aryl substituents” (Bioorg Med Chem, 2013)
The source made the active and inactive calls. No cut-off for these calls is given here.

Tests used:
[1] = Binding affinity to pig adrenal alpha3beta4 nAChR by radioligand displacement assay; design: species or system Sus scrofa
[2] = Binding affinity to (alpha1)2beta1gammadelta nAChR in Torpedo californica electroplax by radioligand displacement assay; design: species or system Tetronarce californica
Summary of the method: (§1)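 Torpedo californica electroplax membranes (60–70 µg) incubated with (±)-[3H]epibatidine and 6–9 test concentrations in HSS buffer, 90 min at 22 °C. 300 µM (−)-nicotine defined non-specific binding. PEI-presoaked glass fibre filtration, scintillation counting; duplicate to quadruplicate, 2–10 independent experiments.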

[3] = target: T1, Neuronal acetylcholine receptor subunit alpha-7 (Rattus norvegicus, UniProt Q05941); assay: Displacement of [3H]methyllycaconitine from rat forebrain alpha7 nAChR
T1 sequence (Q05941 whole entry): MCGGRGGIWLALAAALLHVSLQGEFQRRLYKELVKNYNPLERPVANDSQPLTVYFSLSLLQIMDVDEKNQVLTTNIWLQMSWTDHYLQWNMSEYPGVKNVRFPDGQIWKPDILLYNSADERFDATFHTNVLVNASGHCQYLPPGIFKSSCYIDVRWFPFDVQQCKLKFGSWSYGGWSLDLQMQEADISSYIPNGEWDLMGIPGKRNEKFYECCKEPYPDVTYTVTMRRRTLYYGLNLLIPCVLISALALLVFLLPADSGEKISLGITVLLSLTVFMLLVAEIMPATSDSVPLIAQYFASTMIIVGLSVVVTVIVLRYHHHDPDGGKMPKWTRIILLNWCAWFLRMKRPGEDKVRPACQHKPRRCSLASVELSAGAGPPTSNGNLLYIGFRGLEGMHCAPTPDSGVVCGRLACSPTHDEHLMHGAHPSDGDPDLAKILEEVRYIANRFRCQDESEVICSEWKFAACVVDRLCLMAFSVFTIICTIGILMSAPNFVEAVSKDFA
Summary of the method: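 Competition binding on rat forebrain P2 membranes (60–70 µg protein) with [3H]MLA across 6–9 test concentrations. Incubation 120 min at 22 °C; 1 µM MLA defined non-specific binding. Samples filtered on PEI-presoaked glass fibre, scintillation-counted; duplicate to quadruplicate, 2–10 independent experiments.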

[4] = target: T2, Neuronal acetylcholine receptor; alpha4/beta2 (Rattus norvegicus, UniProt P09483+P12390); assay: Displacement of [3H]-epibatidine from rat forebrain alpha4beta2 nAChR
T2 sequence (P09483 whole entry): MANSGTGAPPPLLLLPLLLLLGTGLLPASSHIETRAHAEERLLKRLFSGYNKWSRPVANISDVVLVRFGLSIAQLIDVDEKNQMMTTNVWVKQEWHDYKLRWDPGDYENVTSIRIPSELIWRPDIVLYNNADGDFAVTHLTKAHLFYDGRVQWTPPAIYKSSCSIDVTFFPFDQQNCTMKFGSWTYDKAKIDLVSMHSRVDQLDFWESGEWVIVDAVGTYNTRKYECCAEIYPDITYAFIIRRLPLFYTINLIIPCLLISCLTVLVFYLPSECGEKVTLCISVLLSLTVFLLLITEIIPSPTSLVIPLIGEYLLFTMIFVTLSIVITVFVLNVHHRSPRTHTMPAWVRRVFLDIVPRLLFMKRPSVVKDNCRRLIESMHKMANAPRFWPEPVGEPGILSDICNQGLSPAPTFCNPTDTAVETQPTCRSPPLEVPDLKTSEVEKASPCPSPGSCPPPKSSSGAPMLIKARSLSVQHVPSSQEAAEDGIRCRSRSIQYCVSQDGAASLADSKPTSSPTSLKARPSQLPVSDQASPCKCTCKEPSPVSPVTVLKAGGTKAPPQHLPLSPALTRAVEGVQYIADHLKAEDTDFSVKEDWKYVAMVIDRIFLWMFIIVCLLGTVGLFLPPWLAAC
T2 sequence (P12390 whole entry): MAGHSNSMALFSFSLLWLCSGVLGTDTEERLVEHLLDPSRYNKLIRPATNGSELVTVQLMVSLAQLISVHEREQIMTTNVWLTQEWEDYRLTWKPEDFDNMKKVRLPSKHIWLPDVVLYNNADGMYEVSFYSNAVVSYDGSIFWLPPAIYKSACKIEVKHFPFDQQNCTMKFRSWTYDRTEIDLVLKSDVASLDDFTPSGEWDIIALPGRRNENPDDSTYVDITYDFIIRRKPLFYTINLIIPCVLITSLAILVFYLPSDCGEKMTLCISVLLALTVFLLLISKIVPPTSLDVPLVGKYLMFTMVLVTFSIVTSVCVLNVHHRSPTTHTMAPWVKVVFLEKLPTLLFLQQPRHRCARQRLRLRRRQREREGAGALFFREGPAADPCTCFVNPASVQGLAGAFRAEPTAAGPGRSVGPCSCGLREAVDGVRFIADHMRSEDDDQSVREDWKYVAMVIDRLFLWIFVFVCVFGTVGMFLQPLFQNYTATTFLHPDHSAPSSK
Summary of the method: (§2)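 Rat forebrain P2 membranes (60 µg protein) in HSS buffer with 0.5 nM (±)-[3H]epibatidine and 6–9 test concentrations. Incubated 90 min at 22 °C; non-specific binding defined with 300 µM (−)-nicotine. Filtered through PEI-presoaked glass fibre filters and counted by liquid scintillation. Run in duplicate to quadruplicate, with 2–10 independent experiments.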

[5] = target: Neuronal acetylcholine receptor; alpha4/beta2 (Homo sapiens, UniProt P17787+P43681); assay: Agonist activity at human alpha4beta2 nAChR expressed in Xenopus laevis oocytes at 1 uM incubated for 8 secs followed by compound washout for 241 secs by Two-electrode voltage clamp assay; type: cell-based
Summary of the method: (§3)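 Stage V oocytes, defolliculated with collagenase, injected with 5–20 ng subunit cRNA and recorded 1–7 days later. Two-electrode clamp at −60 mV in Ringer's with 1 µM atropine, pH 7.2. Perfusion 2 ml/min for α7, 4 ml/min for the others. Test applications were bracketed by ACh controls (30 µM α1β1εδ, 60 µM α7, 100 µM α3β4, 30 µM α4β2).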

[6] = target: Neuronal acetylcholine receptor subunit alpha-7 (Homo sapiens) (UniProt P36544); assay: Agonist activity at human alpha7 nAChR expressed in Xenopus laevis oocytes at 1 uM incubated for 12 secs followed by compound washout for 181 secs by Two-electrode voltage clamp assay; type: cell-based; summary of the method: as §3
Sequence of Neuronal acetylcholine receptor subunit alpha-7 (Homo sapiens) (P36544 whole entry): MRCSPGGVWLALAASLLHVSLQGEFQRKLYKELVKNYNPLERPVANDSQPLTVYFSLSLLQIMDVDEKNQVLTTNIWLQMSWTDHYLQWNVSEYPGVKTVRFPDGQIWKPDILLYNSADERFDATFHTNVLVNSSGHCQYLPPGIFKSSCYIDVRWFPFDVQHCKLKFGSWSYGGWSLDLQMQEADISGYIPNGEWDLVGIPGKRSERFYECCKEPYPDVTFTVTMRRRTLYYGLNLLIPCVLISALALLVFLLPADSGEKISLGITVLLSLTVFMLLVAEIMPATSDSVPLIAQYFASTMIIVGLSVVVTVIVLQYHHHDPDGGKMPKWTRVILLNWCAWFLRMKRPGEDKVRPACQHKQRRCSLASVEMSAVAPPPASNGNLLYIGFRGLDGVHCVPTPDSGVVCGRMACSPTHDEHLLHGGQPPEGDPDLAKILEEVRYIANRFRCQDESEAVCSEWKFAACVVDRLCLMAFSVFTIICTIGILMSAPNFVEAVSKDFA

[7] = target: T3, Neuronal acetylcholine receptor; alpha3/beta4 (Homo sapiens) (UniProt P30926+P32297); assay: Agonist activity at human alpha3beta4 nAChR expressed in Xenopus laevis oocytes at 1 uM incubated for 8 secs followed by compound washout for 241 secs by Two-electrode voltage clamp assay; type: cell-based; summary of the method: as §3
[8] = Displacement of [3H]epibatidine from alpha3beta4 nAChR in calf adrenal membranes fraction after 90 mins by liquid scintillation counting analysis; type: cell membranes, Bos taurus
Summary of the method: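 Calf adrenal membranes (60–70 µg) in HSS buffer with 0.5 nM (±)-[3H]epibatidine, 6–9 test concentrations, 90 min at 22 °C. Non-specific binding with 300 µM (−)-nicotine. PEI-presoaked glass fibre filtration, liquid scintillation read-out; duplicate to quadruplicate, 2–10 independent experiments.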

[9] = target: T3, Neuronal acetylcholine receptor; alpha3/beta4 (Homo sapiens); assay: Agonist activity at human alpha3beta4 nAChR expressed in Xenopus laevis oocytes at 10 uM incubated for 8 secs followed by compound washout for 241 secs by Two-electrode voltage clamp assay; type: cell-based; summary of the method: as §3
[10] = target: T2, Neuronal acetylcholine receptor; alpha4/beta2; assay: Displacement of [3H]epibatidine from alpha4beta2 nAChR in Sprague-Dawley rat forebrain P2 fraction after 90 mins by liquid scintillation counting analysis; summary of the method: as §2
[11] = target: Neuronal acetylcholine receptor subunit alpha-7 (Homo sapiens) (UniProt P36544); assay: Agonist activity at human alpha7 nAChR expressed in Xenopus laevis oocytes at 10 uM incubated for 12 secs followed by compound washout for 181 secs by Two-electrode voltage clamp assay; type: cell-based; summary of the method: as §3
[12] = Displacement of [3H]epibatidine from (alpha1)2beta1gammadelta nAChR in Torpedo californica electroplax after 90 mins by liquid scintillation counting analysis; design: species or system Tetronarce californica; summary of the method: as §1
[13] = target: Nicotinic acetylcholine receptor alpha1/beta1/epsilon/delta (Mus musculus) (UniProt P04756+P09690+P02716+P20782); assay: Agonist activity at mouse alpha1beta1epsilondelta nAChR expressed in Xenopus laevis oocytes at 1 uM incubated for 8 secs followed by compound washout for 241 secs by Two-electrode voltage clamp assay; type: cell-based; summary of the method: as §3
[14] = target: T1, Neuronal acetylcholine receptor subunit alpha-7; assay: Displacement of [3H]methyllycaconitine from alpha7 nAChR in Sprague-Dawley rat forebrain P2 fraction after 90 mins by liquid scintillation counting analysis

| Structure (SMILES) | Ki [1] [nM] | Ki [2] [nM] | Ki [3] [nM] | Ki [4] [nM] | Activity [5] | Activity [6] | Activity [7] | Ki [8] [nM] | Activity [9] | Ki [10] [nM] | Activity [11] | Ki [12] [nM] | Activity [13] | Ki [14] [nM] |
| --- | --- | --- | --- | --- | --- | --- | --- | --- | --- | --- | --- | --- | --- | --- |
| O=c1cccc2n1C[C@@H]1CNC[C@H]2C1 [CYTISINICLINE] | 19 | 1300 | 250 |  |  |  |  |  |  |  |  |  |  |  |
| O=c1c(-c2cccnc2)ccc2n1C[C@@H]1CNC[C@H]2C1 |  | > 5000 | 1100 | 0.91 |  |  |  |  |  |  |  |  |  |  |
| C1NCC2CNCC1C2 |  |  |  |  | Active | Active | Active | > 1000 | Active | 600 | Active | > 1000 | Active | > 1000 |
